ChEMBL document CHEMBL4321868, “Scaffold Simplification Strategy Leads to a Novel Generation of Dual Human Immunodeficiency Virus and Enterovirus-A71 Entry Inhibitors” (J Med Chem, 2020)

Columns and labels:
[1] = Cytotoxicity against human MT4 cells assessed as reduction in cell viability measured after 5 days by MTS/PES assay; assay type: cell-based
Method in brief: (§1)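 MT-4 cells (RPMI-1640, 10% FCS, 1% L-glutamine) pre-incubated 30 min at 37 °C with compound, then infected with HIV-1 NL4.3 or HIV-2 ROD according to stock TCID50. After 5 days, CPE scored microscopically and viability read by MTS/PES at A490 to derive EC50; cytotoxicity measured by MTS/PES at 5 days in the same cells. SI = CC50/EC50. Mean ± S.D. of at least 3 experiments.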

[2] = system: Human immunodeficiency virus 1; assay: Antiviral activity against HIV1 NL4.3 infected in human MT4 cells assessed as reduction in virus-induced cytopathic effect preincubated for 30 mins followed by viral infection and measured after 5 days by MTS assay; assay type: functional, organism-based; details: Human immunodeficiency virus 1, NL4.3, MT4
[3] = Selectivity index, ratio of CC50 for human MT4 cells to EC50 for HIV1 NL4.3 infected in human MT4 cells; assay type: toxicity, cell-based; details: read-out: Ratio CC50/EC50; method in brief: as §1
[4] = Selectivity index, ratio of CC50 for human MT4 cells to EC50 for HIV-1 NL4.3 infected in human MT4 cells
[5] = system: Enterovirus A71; assay: Antiviral activity against Enterovirus A 71 BrCr infected in human RD cells assessed as reduction in virus-induced cytopathic effect preincubated for 1 day followed by viral infection and measured after 3 days by MTS/PMS method; assay type: functional, organism-based; details: strain BRCR
Method in brief: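 RD cells seeded in 96-well plates; next day serial compound dilutions plus virus at low MOI added. Incubation at 37 °C, 5% CO₂ until full CPE in untreated infected controls (3 days). Viability read by MTS/PMS; EC50 as 50% inhibition of virus-induced death from dose-response curves. CC50 from uninfected treated cells in the same setup; SI = CC50/EC50.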

[6] = system: Human immunodeficiency virus 2; assay: Antiviral activity against HIV-2 ROD infected in human MT4 cells assessed as reduction in virus-induced cytopathic effect preincubated for 30 mins followed by viral infection and measured after 5 days by MTS assay; details: Human immunodeficiency virus 2, ISOLATE ROD
[7] = Selectivity index, ratio of CC50 for human RD cells to EC50 for Enterovirus A71 BrCr infected in human RD cells; assay type: toxicity, cell-based; details: read-out: Ratio CC50/EC50
Method in brief: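 RD cells seeded in 96-well plates; next day serial compound dilutions plus virus at low MOI added. Incubation at 37 °C, 5% CO₂ until full CPE in untreated infected controls (3 days). CC50 from uninfected treated cells in the same setup; SI = CC50/EC50.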

Compound `CN[C@@H]1[C@H](O[C@@H]2OC[C@@H](O)[C@H](O)[C@H]2O)[C@@H](O)[C@H](O[C@H]2c3cc(C)c(C(=O)N[C@H](C)C(=O)O)c(O)c3-c3c(cc4c(c3O)C(=O)c3cc(OC)cc(O)c3C4=O)[C@@H]2O)O[C@@H]1C` [PRADIMICIN A] has a CC50 at 120 h [1] of over 100 µM, an EC50 [2] of 3.3 µM and a selectivity ratio [3] of over 30.3. The selectivity ratio [4] was over 30.3.

`O=C(CCC(CCC(=O)NC(Cc1c(-c2ccc(C(=O)O)cc2)[nH]c2ccccc12)C(=O)O)(CCC(=O)NC(Cc1c(-c2ccc(C(=O)O)cc2)[nH]c2ccccc12)C(=O)O)[N+](=O)[O-])NC(Cc1c(-c2ccc(C(=O)O)cc2)[nH]c2ccccc12)C(=O)O` (stereo unspecified) showed an EC50 [5] of 12.2 µM, an EC50 [6] of over 71 µM and a CC50 at 120 h [1] of 71 µM. It also gave an EC50 [2] of 2.4 µM, a selectivity ratio [3] of 29.6 and a selectivity ratio [4] of 29.6.

For `O=C(CCOCC(COCCC(=O)NC(Cc1c(-c2ccc(C(=O)O)cc2)[nH]c2ccccc12)C(=O)O)(COCCC(=O)NC(Cc1c(-c2ccc(C(=O)O)cc2)[nH]c2ccccc12)C(=O)O)COCCC(=O)NC(Cc1c(-c2ccc(C(=O)O)cc2)[nH]c2ccccc12)C(=O)O)NC(Cc1c(-c2ccc(C(=O)O)cc2)[nH]c2ccccc12)C(=O)O` (stereo unspecified), the EC50 [5] was 0.37 µM, the EC90 [5] was 0.63 µM and the EC50 [6] was 0.75 µM. For the same compound, the selectivity ratio [7] was 161, the CC50 at 120 h [1] was over 100 µM and the EC50 [2] was 0.73 µM. For the same compound, the selectivity ratio [3] was over 137 and the selectivity ratio [4] was over 137.

With `O=C(CCC(CCC(=O)NC(Cc1c(-c2ccc([N+](=O)[O-])cc2)[nH]c2ccccc12)C(=O)O)(CCC(=O)NC(Cc1c(-c2ccc([N+](=O)[O-])cc2)[nH]c2ccccc12)C(=O)O)[N+](=O)[O-])NC(Cc1c(-c2ccc([N+](=O)[O-])cc2)[nH]c2ccccc12)C(=O)O` (stereo unspecified) the EC50 [5] was 28.8 µM, the EC90 [5] was 58.2 µM and the EC50 [6] was 43 µM. For the same compound, the CC50 at 120 h [1] was over 100 µM, the EC50 [2] was 41 µM and the selectivity ratio [3] was over 2. For the same compound, the selectivity ratio [4] was over 2.

`O=C(CCC(CCC(=O)NC(Cc1cn(Cc2ccccc2)c2ccccc12)C(=O)O)(CCC(=O)NC(Cc1cn(Cc2ccccc2)c2ccccc12)C(=O)O)[N+](=O)[O-])NC(Cc1cn(Cc2ccccc2)c2ccccc12)C(=O)O` (stereo unspecified) showed an EC50 [6] of 38 µM, a CC50 at 120 h [1] of over 100 µM and an EC50 [2] of 49 µM. It also gave a selectivity ratio [3] of over 2 and a selectivity ratio [4] of over 2.

`O=C(CCC(CCC(=O)NC(Cc1c(-c2ccc(C(F)(F)F)cc2)[nH]c2ccccc12)C(=O)O)(CCC(=O)NC(Cc1c(-c2ccc(C(F)(F)F)cc2)[nH]c2ccccc12)C(=O)O)[N+](=O)[O-])NC(Cc1c(-c2ccc(C(F)(F)F)cc2)[nH]c2ccccc12)C(=O)O` (stereo unspecified) gave an EC50 [5] of over 78.9 µM, an EC50 [6] of 68 µM and a CC50 at 120 h [1] of over 100 µM. For the same compound, the EC50 [2] was 26 µM, the selectivity ratio [3] was over 4 and the selectivity ratio [4] was over 4.

For `O=C(CCOCC(COCCC(=O)NC(Cc1cn(Cc2ccc(C(=O)O)cc2)c2ccccc12)C(=O)O)(COCCC(=O)NC(Cc1cn(Cc2ccc(C(=O)O)cc2)c2ccccc12)C(=O)O)COCCC(=O)NC(Cc1cn(Cc2ccc(C(=O)O)cc2)c2ccccc12)C(=O)O)NC(Cc1cn(Cc2ccc(C(=O)O)cc2)c2ccccc12)C(=O)O` (stereo unspecified), the EC50 [5] was over 19.5 µM, the EC50 [6] was over 76 µM and the CC50 at 120 h [1] was 76 µM. For the same compound, the EC50 [2] was over 76 µM.

`O=C(CCC(CCC(=O)NC(Cc1c(-c2ccccc2)[nH]c2ccccc12)C(=O)O)(CCC(=O)NC(Cc1c(-c2ccccc2)[nH]c2ccccc12)C(=O)O)[N+](=O)[O-])NC(Cc1c(-c2ccccc2)[nH]c2ccccc12)C(=O)O` (stereo unspecified) showed an EC50 [5] of over 100 µM, an EC50 [6] of over 83 µM and a CC50 at 120 h [1] of 83 µM. The EC50 [2] was 19 µM, the selectivity ratio [3] was 4.4 and the selectivity ratio [4] was 4.4.

For `O=C(CCC(CCC(=O)NC(Cc1c(-c2ccccc2F)[nH]c2ccccc12)C(=O)O)(CCC(=O)NC(Cc1c(-c2ccccc2F)[nH]c2ccccc12)C(=O)O)[N+](=O)[O-])NC(Cc1c(-c2ccccc2F)[nH]c2ccccc12)C(=O)O` (stereo unspecified), the EC50 [5] was over 89.4 µM, the EC50 [6] was over 100 µM and the CC50 at 120 h [1] was over 100 µM. The EC50 [2] was 35 µM, the selectivity ratio [3] was over 3 and the selectivity ratio [4] was over 3.

`O=C(CCC(CCC(=O)NC(Cc1cn(Cc2ccc(F)cc2)c2ccccc12)C(=O)O)(CCC(=O)NC(Cc1cn(Cc2ccc(F)cc2)c2ccccc12)C(=O)O)[N+](=O)[O-])NC(Cc1cn(Cc2ccc(F)cc2)c2ccccc12)C(=O)O` (stereo unspecified) showed an EC50 [6] of 34 µM, a CC50 at 120 h [1] of over 100 µM and an EC50 [2] of 43 µM. It also gave a selectivity ratio [3] of over 2.3 and a selectivity ratio [4] of over 2.3.

`O=C(CCC(CCC(=O)NC(Cc1c(-c2cccc(C(=O)O)c2)[nH]c2ccccc12)C(=O)O)(CCC(=O)NC(Cc1c(-c2cccc(C(=O)O)c2)[nH]c2ccccc12)C(=O)O)[N+](=O)[O-])NC(Cc1c(-c2cccc(C(=O)O)c2)[nH]c2ccccc12)C(=O)O` (stereo unspecified) gave an EC50 [5] of 0.99 µM, an EC90 [5] of 1.35 µM and an EC50 [6] of 64 µM. The selectivity ratio [7] was over 73.4, the CC50 at 120 h [1] was over 100 µM and the EC50 [2] was 16 µM. It also gave a selectivity ratio [3] of over 6 and a selectivity ratio [4] of over 6.

With `COc1ccc(-c2[nH]c3ccccc3c2CC(NC(=O)CCC(CCC(=O)NC(Cc2c(-c3ccc(OC)cc3)[nH]c3ccccc23)C(=O)O)(CCC(=O)NC(Cc2c(-c3ccc(OC)cc3)[nH]c3ccccc23)C(=O)O)[N+](=O)[O-])C(=O)O)cc1` (stereo unspecified) the EC50 [5] was over 86.6 µM, the EC50 [6] was over 9.3 µM and the CC50 at 120 h [1] was 9.3 µM. It also gave an EC50 [2] of over 9.3 µM.

Work on `O=C(CCC(CCC(=O)NC(Cc1cn(Cc2ccc(C(=O)O)cc2)c2ccccc12)C(=O)O)(CCC(=O)NC(Cc1cn(Cc2ccc(C(=O)O)cc2)c2ccccc12)C(=O)O)[N+](=O)[O-])NC(Cc1cn(Cc2ccc(C(=O)O)cc2)c2ccccc12)C(=O)O` (stereo unspecified) yielded an EC50 [6] of 47 µM, a CC50 at 120 h [1] of over 100 µM and an EC50 [2] of 41 µM. For the same compound, the selectivity ratio [3] was over 2.4 and the selectivity ratio [4] was over 2.4.

`O=C(CCC(CCC(=O)NC(Cc1c[nH]c2ccccc12)C(=O)O)(CCC(=O)NC(Cc1c[nH]c2ccccc12)C(=O)O)[N+](=O)[O-])NC(Cc1c[nH]c2ccccc12)C(=O)O` (stereo unspecified) showed an EC50 [5] of over 120 µM, an EC50 [6] of over 100 µM and a CC50 at 120 h [1] of over 100 µM. The EC50 [2] was over 100 µM.

In the case of `O=C(CCOCC(COCCC(=O)NC(Cc1c[nH]c2ccccc12)C(=O)O)(COCCC(=O)NC(Cc1c[nH]c2ccccc12)C(=O)O)COCCC(=O)NC(Cc1c[nH]c2ccccc12)C(=O)O)NC(Cc1c[nH]c2ccccc12)C(=O)O` (stereo unspecified), the EC50 [5] is reported as over 100 µM, the EC50 [6] is reported as over 250 µM and the CC50 at 120 h [1] is reported as over 250 µM. For the same compound, the EC50 [2] was over 250 µM.

For `O=C(CCC(CCC(=O)NC(Cc1c(-c2ccc(Br)cc2)[nH]c2ccccc12)C(=O)O)(CCC(=O)NC(Cc1c(-c2ccc(Br)cc2)[nH]c2ccccc12)C(=O)O)[N+](=O)[O-])NC(Cc1c(-c2ccc(Br)cc2)[nH]c2ccccc12)C(=O)O` (stereo unspecified), the EC50 [5] was 65.2 µM, the EC50 [6] was over 30 µM and the CC50 at 120 h [1] was 30 µM. It also gave an EC50 [2] of over 30 µM.
